Reference: PubChem BioAssay
Calls of active or inactive are those of the source.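 How the source made its calls, unless noted: active means NADPH fluorescence slope more negative than the mean of all samples by about 3 SD, 99.7% confidence; inactive means the rest.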

Assays:
[1] = inhibitors of TNFa-induced NFkB p65 translocation, primary screen, imaging, HUVEC, MLSMR starter and 10KST1 sets (AID 438;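 active means inhibition above 20% together with a positive visual image hit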;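 further: compound added about 3h40 before a 20 min TNFalpha stimulation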;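 on inhibition: signal is the nuclear over cytoplasmic p65 intensity ratio per well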); conditions: HUVEC TNFa-induced p65 nuclear translocation; cell count: measured here: nuclei count (cytotoxicity indicator), at 2.08 µM; inhibition: at 2 µM, stronger effect = higher value, 0% TNFa-plus-vehicle, 100% no-TNFa wells
[2] = reduction of polyQ htt aggregates in cells – imaging, exon1htt(103Q)mCFP cells, high-content imaging, primary screen (AID 483;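 active means visual image review flags a hit and inhibition of aggregation exceeds 20%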;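 further: compound exposure lasted 3 days before fixation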;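 on nuclei count: percent of the per-plate median nuclei count of sample wells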); conditions: exon1htt(103Q)mCFP cell line, aggregate imaging, at 2 µM; inhibition of aggregation: stronger effect = higher value; nuclei count: measured here: cell count, toxicity
[3] = endothelial E-selectin expression blockers – imaging, HUVEC, immunofluorescence, MLSMR starter and 10KST1 sets, primary screen (AID 487;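 active means visually confirmed hit in the image check and inhibition above 20%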;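 on inhibition: signal is fraction of cell area covered by stained E-selectin grains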;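 on nuclei count: 100% = median nuclei count of all wells on the same plate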); conditions: HUVEC TNFalpha-induced E-selectin immunofluorescence imaging, at 2 µM; inhibition: stronger effect = higher value; nuclei count: measured here: cell number, toxicity
[4] = biological target: Voltage-gated potassium channel subunit beta-2 (Rattus norvegicus) (UniProt P62483); assay: inhibitors of rat Kvbeta2 reductase activity – biochemical, NADPH fluorescence, primary screen (AID 622;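 active means fluorescence slope higher than the sample average by over 3 SD, cut at about -0.22 in these data, passing the limit was not always enough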;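 further: slope of raw intensity against log time taken from 70 to 1610 s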); conditions: recombinant KvBeta, 4-cyanobenzaldehyde reduction, at 10 µM, stronger effect = higher value
Chain of Voltage-gated potassium channel subunit beta-2 (Rattus norvegicus) (P62483 whole entry, looked up): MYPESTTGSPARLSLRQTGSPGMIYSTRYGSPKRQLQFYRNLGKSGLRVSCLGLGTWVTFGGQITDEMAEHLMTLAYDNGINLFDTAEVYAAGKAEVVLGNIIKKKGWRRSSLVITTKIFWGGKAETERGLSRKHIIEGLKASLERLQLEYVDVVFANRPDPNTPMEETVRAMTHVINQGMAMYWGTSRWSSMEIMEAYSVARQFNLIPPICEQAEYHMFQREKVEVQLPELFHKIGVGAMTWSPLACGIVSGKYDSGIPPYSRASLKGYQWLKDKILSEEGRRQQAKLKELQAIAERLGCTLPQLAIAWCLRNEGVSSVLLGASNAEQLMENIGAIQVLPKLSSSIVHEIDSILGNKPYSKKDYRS

[5] = biological target: Voltage-gated potassium channel subunit beta-2 (Rattus norvegicus) (UniProt P62483); assay: enhancers of rat Kvbeta2 NADPH turnover – biochemical, NADPH fluorescence, primary screen (AID 623); conditions: Recombinant KvBeta, NADPH fluorescence decrease slope, 10 min; at 10 µM; stronger effect = lower value;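 further: fluorescence intensity change per second fitted from 20 to 320 s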
[6] = biological target: Muscarinic acetylcholine receptor M4 (Homo sapiens) (UniProt P08173); assay: M4-linked GIRK flux change, two-sided – cell-based, HEK293 M4/GIRK, thallium flux, BTC-AM, M4 allosteric agonist project, primary screen (AID 625;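 active means fluorescence slope after compound addition differing from the mean of all tested samples at 99.7% confidence, mostly higher but some lower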;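 further: thallium influx through GIRK channels coupled to M4 in HEK293 cells with BTC-AM dye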); conditions: at 10 µM, actives lie on both sides
Chain of Muscarinic acetylcholine receptor M4 (Homo sapiens) (P08173 whole entry, looked up): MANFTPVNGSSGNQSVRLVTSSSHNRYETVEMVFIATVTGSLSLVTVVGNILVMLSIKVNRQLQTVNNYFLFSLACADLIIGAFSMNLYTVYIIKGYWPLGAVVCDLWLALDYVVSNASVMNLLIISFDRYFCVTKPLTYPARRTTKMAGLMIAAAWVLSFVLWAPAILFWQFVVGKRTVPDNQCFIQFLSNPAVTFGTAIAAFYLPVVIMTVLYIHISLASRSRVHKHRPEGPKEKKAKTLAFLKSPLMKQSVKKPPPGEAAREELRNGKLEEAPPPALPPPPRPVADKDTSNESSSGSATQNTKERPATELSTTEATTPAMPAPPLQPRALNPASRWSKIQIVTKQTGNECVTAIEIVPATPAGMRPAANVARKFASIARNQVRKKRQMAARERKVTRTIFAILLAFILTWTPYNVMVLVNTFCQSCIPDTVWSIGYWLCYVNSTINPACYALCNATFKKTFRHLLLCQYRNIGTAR
Outline: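 System: HEK293 cells with M4 receptor and GIRK channels | Incubation: Cells overnight at 37 °C, BTC-AM loading 1 h, reads 2 min total | Technique: Kinetic BTC-AM fluorescence sampled at 1 Hz, 10 s pre-addition baseline | Measure: Post-addition slope, 15–24 s, of baseline-normalized fluorescence | Control set: Carbachol positive, DMSO negative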

[7] = blockers of RIG-like receptor reporter activation – cell-based, Sendai virus stimulus, luciferase, 10K MLSCN set, TLR/RLR signaling modifier project, primary screen (AID 602276;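 active means inhibition at or above 50% at 10 µM; inactive means inhibition below 50%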;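 further: firefly luciferase from ISG56 promoter only with Renilla not read in this screen; 0% = Sendai virus plus DMSO and 100% = medium plus DMSO without virus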); conditions: HEK293 RL24 IRF3 luciferase reporter, at 10 µM, stronger effect = higher value
[8] = TLR3 IRF3 reporter activation blockers – cell-based, poly I:C stimulus, luciferase, 10K MLSCN set, primary screen (AID 602277;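 active means inhibition of the reporter signal at or above 50%; inactive means inhibition below 50%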); conditions: HEK293-TLR3 RL24 IRF3 luciferase reporter, at 10 µM, stronger effect = higher value

Compound | cell count [1] | inhibition [1] | inhibition of aggregation [2] | nuclei count [2] [%] | inhibition [3] | nuclei count [3] [%] | fluorescence slope [4] | NADPH fluorescence slope [5] | fluorescence slope [6] | inhibition [7] | inhibition [8]
Cc1cc(C)c(S(=O)(=O)N(C)CC(N)=O)c(C)c1 | 320 | 5.1% (inactive) | -7.6% (inactive) | 103 | -60.9% (inactive) | 111 | -0.489 (inactive) | 4.3e-05 (inactive) | 0.00514 (inactive) | -4.02% (inactive) | -17.9% (inactive)
Cc1cc(NC(=O)c2cc(-c3ccco3)on2)n(-c2ccccc2)n1 | 326 | 6.8% (inactive) | 6.4% (inactive) | 105 | -56.3% (inactive) | 121 | -0.466 (inactive) | -2.4e-05 (inactive) | 0.00551 (inactive) | 17.5% (inactive) | 12.9% (inactive)
Cc1ccc(Cn2ccc(NC(=O)c3noc4c3CCCC4)n2)cc1 | 246 | -0.8% (inactive) | -6.8% (inactive) | 97.7 | 44.7% (inactive) | 117 | -0.539 (inactive) | -3.2e-05 (inactive) | 0.00747 (inactive) | 10% (inactive) | -98.2% (inactive)
CCOC(=O)c1[nH]c(C)c(C(=O)N(C)C)c1C | 684 | -10.9% (inactive) | 14.5% (inactive) | 111 | -68% (inactive) | 106 | -0.465 (inactive) | -1.4e-05 (inactive) | 0.00674 (inactive) | -36.1% (inactive) | 99.3% (active)
Cc1ccc(C)c(-c2nc3ccc(N)cc3[nH]2)c1 | 340 | 3.9% (inactive) | 30.3% (inactive) | 77.7 | -114% (inactive) | 100 | -0.0465 (active) | -3.5e-05 (inactive) | 0.00338 (inactive) | 15.4% (inactive) | -9.14% (inactive)
O=C(NCc1cccs1)C(Cc1ccccc1)NS(=O)(=O)c1cccs1 (stereo not drawn) | 469 | -1.7% (inactive) | 0% (inactive) | 108 | -26.1% (inactive) | 111 | -0.437 (inactive) | -0.000238 (active) | 0.00454 (inactive) | 14.7% (inactive) | 15.2% (inactive)
CC(C)(C)OC(=O)NC(CCNC=C1C(=O)OC(C)(C)OC1=O)C(=O)O (stereo not drawn) | 255 | 7.2% (inactive) | 12.3% (inactive) | 106 | -87% (inactive) | 103 | -0.299 (inactive) | -5.2e-05 (inactive) | 0.00613 (inactive) | 5.28% (inactive) | 0.81% (inactive)
Cc1ccc(C)n1NC(=O)c1ccco1 | 692 | -4.7% (inactive) | 0% (inactive) | 94.1 | -19.2% (inactive) | 109 | -0.567 (inactive) | -1.3e-05 (inactive) | 0.00521 (inactive) | 9.01% (inactive) | 14.3% (inactive)
CCN1CCN(S(=O)(=O)c2ccc(S(=O)(=O)N(CC)Cc3ccccc3)cc2)CC1 | 579 | -0.8% (inactive) | -9.2% (inactive) | 104 | -27.9% (inactive) | 108 | -0.527 (inactive) | 4.3e-06 (inactive) | 0.00522 (inactive) | 16.4% (inactive) | 16.6% (inactive)
COc1ccc(C)cc1S(=O)(=O)N1CCN(Cc2ccccc2)CC1 | 708 | -7.1% (inactive) | -4.2% (inactive) | 98.5 | -41.3% (inactive) | 102 | -0.558 (inactive) | -1.1e-05 (inactive) | 0.00529 (inactive) | 21.4% (inactive) | 19.5% (inactive)
O=C(CSc1nc(-c2ccco2)cc(C(F)(F)F)n1)N1CCCc2ccccc21 | 700 | 0% (inactive) | 3.1% (inactive) | 104 | -20.9% (inactive) | 114 | -0.585 (inactive) | -2.5e-05 (inactive) | 0.00488 (inactive) | 19% (inactive) | 13.4% (inactive)
Cc1nc(NC(=O)C2CC3CCCC(C2)C3=O)sc1C (stereo not drawn) | 411 | 4.4% (inactive) | -32.5% (inactive) | 110 | -36.5% (inactive) | 106 | -0.581 (inactive) | -4.4e-05 (inactive) | 0.00306 (inactive) | -54.4% (inactive) | -87.2% (inactive)
CCOC(=O)c1cc2c(=O)n3cccc(C)c3nc2n(Cc2ccco2)c1=NC(=O)c1cccnc1 | 791 | -1.1% (inactive) | 1.7% (inactive) | 108 | -59.3% (inactive) | 112 | -0.439 (inactive) | -2e-05 (inactive) | 0.00326 (inactive) | 8% (inactive) | -0.151% (inactive)
CCn1c(C(=O)OC)cc2c1ccn2-c1ccc(F)cc1 | 648 | -2.6% (inactive) | 25% (inactive) | 99.6 | -86.1% (inactive) | 105 | -0.61 (inactive) | -2e-05 (inactive) | 0.00586 (inactive) | -52.7% (inactive) | -96.4% (inactive)
CC(OC1=CC(=O)CCC1)C(=O)c1ccccc1 (stereo not drawn) | 370 | 10.4% (inactive) | 36.6% (active) | 64.2 | 24.1% (inactive) | 72.3 | -0.569 (inactive) | 1.9e-05 (inactive) | 0.00642 (inactive) | 14.1% (inactive) | 18.3% (inactive)
CC(=O)N1c2c(cc(Br)cc2S(=O)(=O)N2CCN(c3ccccn3)CC2)CC1C (stereo not drawn) | 365 | -15.4% (inactive) | 21.2% (inactive) | 93.1 | -49.9% (inactive) | 128 | -0.523 (inactive) | -0.000101 (inactive) | 0.00651 (inactive) | 15.6% (inactive) | 6.87% (inactive)
Cc1ccc(Cn2ncc3c(NCCCN4CCOCC4)ncnc32)cc1 | 642 | -14.6% (inactive) | 13.9% (inactive) | 84.8 | -8.1% (inactive) | 98.3 | -0.568 (inactive) | -1.3e-05 (inactive) | 0.00555 (inactive) | 22.3% (inactive) | 11.4% (inactive)
CCOc1ccc(NC(=O)c2ccncc2)cc1 | 631 | 3.6% (inactive) | 8.2% (inactive) | 98.3 | -122% (inactive) | 106 | -0.466 (inactive) | -4.7e-05 (inactive) | 0.0047 (inactive) | -5.38% (inactive) | -19.1% (inactive)
Cc1c2c(nc3nc4ccccc4n13)CC(C)(C)CC2=O | 632 | 8.2% (inactive) | -6.2% (inactive) | 109 | -63.4% (inactive) | 106 | -0.603 (inactive) | -2.5e-05 (inactive) | 0.00409 (inactive) | 16.3% (inactive) | 28.8% (inactive)
CC1(C)CC(=O)C=C(Nc2ccc(F)cc2)C1 | 454 | 10.9% (inactive) | 3.9% (inactive) | 99.5 | -20% (inactive) | 109 | -0.607 (inactive) | 3.1e-05 (inactive) | 0.00469 (inactive) | -2.98% (inactive) | 13.6% (inactive)
CC(=O)NCCn1ccc2ccccc21 | 272 | 14.1% (inactive) | 17.6% (inactive) | 93 | -55.1% (inactive) | 99.6 | -0.518 (inactive) | 0.000103 (inactive) | 0.00841 (inactive) | 16.6% (inactive) | 20.7% (inactive)
Cc1nn(-c2nc3ccccc3[nH]2)c(N)c1-c1ccccc1 | 666 | -7.5% (inactive) | -12.6% (inactive) | 110 | -105% (inactive) | 110 | -0.47 (inactive) | -2.8e-06 (inactive) | 0.00573 (inactive) | -38.3% (inactive) | -134% (inactive)
O=C(C1CC2CCC1C2)N1CCN(Cc2ccc3c(c2)OCO3)CC1 (stereo not drawn) | 408 | 6.8% (inactive) | 17.4% (inactive) | 124 | -90.8% (inactive) | 116 | -0.579 (inactive) | -2.2e-05 (inactive) | 0.00565 (inactive) | 13.2% (inactive) | 19.3% (inactive)
COC(=O)c1ccccc1NC(=O)C1CCCCC1C(=O)O (stereo not drawn) | 266 | 2.8% (inactive) | 15.8% (inactive) | 98.8 | -39.2% (inactive) | 85.6 | -0.556 (inactive) | -2.1e-05 (inactive) | 0.00471 (inactive) | 12.8% (inactive) | 11.6% (inactive)
COCCN1C(=O)c2oc3c(C)cc(C)cc3c(=O)c2C1c1cccc(O)c1 (stereo not drawn) | 561 | -25% (inactive) | 6.4% (inactive) | 95.1 | -66% (inactive) | 120 | -0.545 (inactive) | -5.1e-05 (inactive) | 0.00558 (inactive) | 8.51% (inactive) | -1.3% (inactive)
Cc1cc(NCCN(C)C)n2nc(-c3cccs3)cc2n1 | 597 | 7.8% (inactive) | 6.4% (inactive) | 102 | -69% (inactive) | 114 | -0.335 (inactive) | -6.9e-05 (inactive) | 0.00655 (inactive) | -3.67% (inactive) | 1.86% (inactive)
O=c1ccn(Cc2ccccc2Cl)cc1 | 440 | 3% (inactive) | 1.3% (inactive) | 102 | 0.1% (inactive) | 131 | -0.426 (inactive) | -4e-05 (inactive) | 0.00507 (inactive) | 15.6% (inactive) | 14.2% (inactive)
CCOC(=O)c1c(NCc2ccc3c(c2)OCO3)c2ccccc2[nH]c1=O | 509 | -9.9% (inactive) | 16.6% (inactive) | 94.1 | -51.7% (inactive) | 111 | -0.252 (inactive) | -2.6e-05 (inactive) | 0.00507 (inactive) | 12.5% (inactive) | -13.3% (inactive)
